Data from ChEMBL document CHEMBL4354804, “Discovery of a New Isoxazole-3-hydroxamate-Based Histone Deacetylase 6 Inhibitor SS-208 with Antitumor Activity in Syngeneic Melanoma Mouse Models” (J Med Chem, 2019).
pIC50: −log10 of the molar value. The source made the active and inactive calls. No cut-off for these calls is given here.

What was measured:
[1] = target: T1, Protein deacetylase HDAC6 (Mus musculus) (UniProt Q9Z2V5); test: Inhibition of HDAC6 in mouse SM1 cells assessed as effect on acetylated histone H3 level at 5 uM after 24 hrs by Western blot analysis; type: cell-based
T1 sequence (whole entry): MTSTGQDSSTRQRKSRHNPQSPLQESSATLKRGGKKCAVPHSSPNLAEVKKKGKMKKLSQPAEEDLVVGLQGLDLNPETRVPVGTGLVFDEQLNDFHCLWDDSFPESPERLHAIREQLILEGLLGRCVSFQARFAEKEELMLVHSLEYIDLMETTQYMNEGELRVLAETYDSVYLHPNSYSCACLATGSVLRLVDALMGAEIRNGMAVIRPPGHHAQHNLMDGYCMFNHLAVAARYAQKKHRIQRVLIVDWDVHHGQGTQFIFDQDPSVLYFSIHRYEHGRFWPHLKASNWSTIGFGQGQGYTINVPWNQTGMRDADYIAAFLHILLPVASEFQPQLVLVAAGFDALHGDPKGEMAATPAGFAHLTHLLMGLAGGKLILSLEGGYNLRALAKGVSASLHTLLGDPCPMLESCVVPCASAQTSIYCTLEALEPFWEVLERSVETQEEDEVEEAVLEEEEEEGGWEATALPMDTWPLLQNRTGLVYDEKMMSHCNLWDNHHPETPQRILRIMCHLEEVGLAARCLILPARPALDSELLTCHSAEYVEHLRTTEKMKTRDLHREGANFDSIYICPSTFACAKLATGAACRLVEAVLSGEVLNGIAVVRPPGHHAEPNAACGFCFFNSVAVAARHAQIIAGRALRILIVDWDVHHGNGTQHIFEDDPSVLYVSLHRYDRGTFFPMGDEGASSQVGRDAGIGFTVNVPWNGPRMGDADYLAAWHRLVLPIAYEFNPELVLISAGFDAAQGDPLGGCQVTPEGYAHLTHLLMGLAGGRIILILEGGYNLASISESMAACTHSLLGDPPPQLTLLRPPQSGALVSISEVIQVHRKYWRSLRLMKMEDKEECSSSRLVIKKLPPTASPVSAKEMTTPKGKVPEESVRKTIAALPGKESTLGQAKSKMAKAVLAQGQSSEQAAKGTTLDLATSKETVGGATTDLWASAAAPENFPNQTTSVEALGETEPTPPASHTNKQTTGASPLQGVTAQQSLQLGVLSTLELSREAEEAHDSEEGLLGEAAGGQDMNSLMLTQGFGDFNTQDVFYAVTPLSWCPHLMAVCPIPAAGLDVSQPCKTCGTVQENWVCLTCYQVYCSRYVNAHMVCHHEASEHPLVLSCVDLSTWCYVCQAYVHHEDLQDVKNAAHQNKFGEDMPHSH

[2] = Mutagenicity in Salmonella typhimurium TA98 assessed as induction of >= 2 fold increase in revertant colonies at 1.5 to 1000 ug/well in absence of S9 fraction by Ames test; type: toxicity; details: salmonella enterica subsp. enterica serovar typhimurium
Procedure, shortened: (§1)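 Ames test with S. typhimurium TA98 and TA1537, with and without S9 mix. A positive call required a ≥ 2-fold (TA98) or ≥ 3-fold (TA1537) rise in mean revertant colonies over the concurrent negative/solvent control.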

[3] = Mutagenicity in Salmonella typhimurium TA98 assessed as induction of >= 2 fold increase in revertant colonies at 1.5 to 1000 ug/well in presence of S9 fraction by Ames test; type: toxicity, subcellular; details: salmonella enterica subsp. enterica serovar typhimurium; procedure, shortened: as §1
[4] = Mutagenicity in Salmonella typhimurium TA1537 assessed as induction of >= 3 fold increase in revertant colonies at 1.5 to 1000 ug/well in absence of S9 fraction by Ames test; type: toxicity; details: salmonella enterica subsp. enterica serovar typhimurium; procedure, shortened: as §1
[5] = target: Voltage-gated inwardly rectifying potassium channel KCNH2 (Homo sapiens, UniProt Q12809); test: Inhibition of human ERG expressed in HEK293 cells by manual-patch clamp assay; type: cell-based
[6] = Half life in human liver microsomes in presence of NADPH; type: ADME, Microsome
Procedure, shortened: (§2)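 Liver microsomal stability in mouse and human microsomes with NADPH; half-life in minutes.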

[7] = Half life in mouse liver microsomes in presence of NADPH; type: ADME, Microsome; procedure, shortened: as §2
[8] = target: Histone deacetylase (Mus musculus) (UniProt Q8VH37+Q9Z2V6+Q9Z2V5+O09106+Q8C2B3+P70288+O88895+Q91WA3+Q99N13+Q6NZM9+Q6P3E7); test: Inhibition of HDAC in mouse SM1 cells at 0.1 to 25 uM measured after 1 hr by HDAC-Glo 1/2 luminescent assay; type: cell-based
Procedure, shortened: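 Cells plated at 10,000 per well overnight, then after 24 h treated with compound for 1 h at 37 °C, 5% CO2. HDAC-Glo I/II developer mixed with substrate and added to wells; luminescence read every 2 min for 1 h 15 min.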

[9] = Effect on cell viability in mouse SM1 cells up to 10 uM by ApoTox-Glo triplex assay; type: cell-based
Procedure, shortened: (§3)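 SM1 cells treated with HDAC inhibitors, with pan-HDACi and assay controls on every plate. ApoTox-Glo triplex readout: viability fluorescence 400Ex/505Em, cytotoxicity fluorescence 485Ex/520Em, then caspase 3/7 reagent read by luminescence for apoptosis.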

[10] = Induction of apoptosis in mouse SM1 cells at 0.1 to 25 uM by caspase3/7 reagent based luminescence assay; type: cell-based; procedure, shortened: as §3
[11] = target: T1, Protein deacetylase HDAC6 (Mus musculus); test: Inhibition of HDAC6 in mouse SM1 cells assessed as reduction in IL-6 stimulated CD274 gene expression at 5 uM pretreated for 1 hr followed by IL-6 stimulation for overnight by qRT-PCR analysis; type: cell-based
Procedure, shortened: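 SM1 cells serum-starved overnight, pretreated 1 h with 5 µM compound, then given recombinant murine IL-6 at 30 ng/mL overnight. Total RNA extracted with Trizol; PD-L1 mRNA measured by qRT-PCR, normalized to GAPDH by the Pfaffl method, in arbitrary units.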

[12] = system: Mus musculus; test: Antitumor activity against mouse SM1 cells implanted in flank of immunocompetent C57BL/6 mouse assessed as reduction in tumor growth at 25 mg/kg, ip administered 1 week post-implantation measured for 18 days; type: functional, organism-based
Procedure, shortened: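 SM1 cells passaged in vivo mouse to mouse at least five times; 1.0 × 10^6 cells in 100 µL PBS injected subcutaneously into female C57BL/6 mice 4-6 weeks old, 10 per group. Treatment ip 25 mg/kg or 100 µL PBS vehicle, five days a week until control tumors reached maximum size. Tumor volume from calipers as L × W2/2.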

[13] = system: Mus musculus; test: Antitumor immunity against mouse SM1 cells implanted in flank of immunocompetent C57BL/6 mouse assessed as increase in infiltration of NKT cells at 25 mg/kg, ip administered 1 week post-implantation by flow cytometry; type: functional, organism-based
[14] = system: Mus musculus; test: Antitumor immunity against mouse SM1 cells implanted in flank of immunocompetent C57BL/6 mouse assessed as increase in ratio of M1/M2 macrophages at 25 mg/kg, ip administered 1 week post-implantation by flow cytometry; type: functional, organism-based
[15] = system: 5637; test: Induction of cell death in human 5637 cells at 0.1 to 25 uM; type: cell-based; details: human, 5637, 25 µM
[16] = system: Mus musculus; test: Antitumor immunity against mouse SM1 cells implanted in flank of immunocompetent C57BL/6 mouse assessed as increase in antitumor M1 macrophages at 25 mg/kg, ip administered 1 week post-implantation by flow cytometry; type: functional, organism-based

Voltage-gated inwardly rectifying potassium channel KCNH2, sequence (Q12809 whole entry): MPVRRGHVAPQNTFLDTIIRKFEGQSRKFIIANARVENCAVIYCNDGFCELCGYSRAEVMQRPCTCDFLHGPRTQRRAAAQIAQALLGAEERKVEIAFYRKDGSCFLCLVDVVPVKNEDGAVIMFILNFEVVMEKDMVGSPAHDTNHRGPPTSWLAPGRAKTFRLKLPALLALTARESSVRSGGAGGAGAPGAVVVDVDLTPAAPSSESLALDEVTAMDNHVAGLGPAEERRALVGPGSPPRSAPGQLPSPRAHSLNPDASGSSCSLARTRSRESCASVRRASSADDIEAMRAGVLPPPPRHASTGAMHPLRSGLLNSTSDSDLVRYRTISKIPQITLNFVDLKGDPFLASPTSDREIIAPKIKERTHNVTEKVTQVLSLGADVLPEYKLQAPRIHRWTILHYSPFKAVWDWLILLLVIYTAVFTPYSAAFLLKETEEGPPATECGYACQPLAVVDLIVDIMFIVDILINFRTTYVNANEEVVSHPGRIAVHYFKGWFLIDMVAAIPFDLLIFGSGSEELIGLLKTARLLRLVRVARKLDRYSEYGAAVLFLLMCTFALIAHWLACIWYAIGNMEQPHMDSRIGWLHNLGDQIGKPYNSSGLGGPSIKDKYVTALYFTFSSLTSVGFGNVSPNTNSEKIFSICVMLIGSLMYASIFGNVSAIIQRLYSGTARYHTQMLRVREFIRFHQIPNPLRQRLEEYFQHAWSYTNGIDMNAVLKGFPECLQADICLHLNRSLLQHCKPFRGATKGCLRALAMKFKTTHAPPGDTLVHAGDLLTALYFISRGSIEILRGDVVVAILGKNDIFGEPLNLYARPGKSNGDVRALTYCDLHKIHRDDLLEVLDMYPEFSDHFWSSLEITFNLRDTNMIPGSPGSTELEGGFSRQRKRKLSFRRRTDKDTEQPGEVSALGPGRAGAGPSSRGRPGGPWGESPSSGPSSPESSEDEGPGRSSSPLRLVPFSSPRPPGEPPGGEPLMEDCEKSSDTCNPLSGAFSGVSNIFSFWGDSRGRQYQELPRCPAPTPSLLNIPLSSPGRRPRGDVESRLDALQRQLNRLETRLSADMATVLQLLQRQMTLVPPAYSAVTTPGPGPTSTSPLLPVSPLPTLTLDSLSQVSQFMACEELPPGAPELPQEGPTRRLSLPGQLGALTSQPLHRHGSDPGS

With `O=C(NCCc1cc(C(=O)NO)no1)c1ccc(Cl)c(Cl)c1` the inhibition [1] was “inactive”, the Activity [2] was “Non-Toxic” and the Activity [3] was “Non-Toxic”. The Activity [4] was “Non-Toxic”, the pIC50 [5] was under 4.52 and the half-life [6] was 2.25 h. For the same compound, the half-life [7] was 0.617 h, the inhibition [8] was “Active” and the Activity [9] was “Non-Toxic”. The Activity [10] was “Non-Toxic”, the inhibition [11] was “Active” and the inhibition [12] was “Active”. The Activity [13] was “Active”, the Activity [14] was “Active” and the Activity [15] was “Non-Toxic”. The Activity [16] was “Active”.
